Measured values: ChEMBL document CHEMBL3352156, “Endoplasmic reticulum stress suppressive compounds from the edible mushroom Mycoleptodonoides aitchisonii” (J Nat Prod, 2014)
Calls of active or inactive are those of the source. The rule behind the calls is not given here.

Columns and labels:
N2a [1] = experiment: Protection against tunicamycin-induced ER-stress-dependent mouse Neuro2a cell death assessed as cell viability after 24 hrs by MTT assay; assay type: functional, cell-based
How it was run: (§1)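 Neuro2a cells in D-MEM with 10% FBS, seeded at 2000 cells/well and grown 24 h. Pretreated 6 h with graded compound levels in serum-free D-MEM, then stressor added to final 0.5 μg/mL tunicamycin or 10 nM thapsigargin for 24 h. MTT 0.25 mg/mL for 2 h, stopped with SDS/DMF, A570. Viability as percent of untreated cells; TG mean ± SE, n = 10−12; Tukey–Kramer tests.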

N2a [2] = experiment: Protection against thapsigargin-induced ER-stress-dependent mouse Neuro2a cell death assessed as cell viability at > 50 uM after 24 hrs by MTT assay; assay type: functional, cell-based; how it was run: as §1

SMILES	Activity (N2a [1])	Activity (N2a [2])
CC1=C(C(C)O)C(O)OC1=O (stereo unspecified)	inactive	Active
OCC[C@H](O)CCc1ccccc1	inactive	Active
CC1=C(CO)C(C)(O)OC1=O (stereo unspecified)	inactive	Active
OCC[C@H](O)[C@H](O)Cc1ccccc1	inactive	Active
CC(=O)[C@@H]1COC(=O)[C@H]1C	inactive	Active
CC1=C(C)C(C)(O)OC1=O (stereo unspecified)	inactive	Active
C[C@@H](O)[C@H]1COC(=O)[C@@H]1C	inactive	Active
CC(=O)[C@@H]1COC(=O)[C@@H]1C	inactive	inactive
